The text below walks through data of ChEMBL document CHEMBL1143151, “Design, synthesis and antimalarial activity of benzene and isoquinoline sulfonamide derivatives” (2008).

Molecules are shown by their SMILES. Converted amounts (≈) assume the structure as drawn.

The subject of the assay is Plasmodium falciparum. Nature of the assay: Antimalarial activity against Plasmodium falciparum NF54 after 36-40 hrs. Type of assay: functional. In short, it runs like this: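 P. falciparum NF-54 kept in RPMI-1640 with 25 mM Hepes, 1% D-glucose, 0.23% sodium bicarbonate, 10% heat-inactivated human serum; D-sorbitol (5%) synchronized to ring stage. ~1% ring parasitaemia, 3% haematocrit; compound […] µg/mL, duplicate wells, 37 °C candle jar, 36–40 h. Giemsa smears scored microscopically; MIC = concentration blocking full maturation to schizonts. Pyrimethamine reference.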
`O=S(=O)(c1ccccc1)N1CCN(c2ccccn2)CC1` displayed an MIC of 10 µg/mL (≈ 33 µM). To `O=[N+]([O-])c1ccc(S(=O)(=O)N2CCN(c3ccccn3)CC2)cc1` belongs 10 µg/mL (≈ 28.7 µM); to `O=[N+]([O-])c1ccc(S(=O)(=O)N2CCN(Cc3ccccc3)CC2)cc1`, 10 µg/mL (≈ 27.7 µM); to `Cc1ccc(S(=O)(=O)N2CCN(CCO)CC2)cc1`, 10 µg/mL (≈ 35.2 µM). To `COc1ccc(CCNS(=O)(=O)c2ccc(C)cc2)cc1OC` belongs 10 µg/mL (≈ 29.8 µM). `O=[N+]([O-])c1ccc(S(=O)(=O)NCCCN2CCOCC2)cc1` yielded an MIC of 10 µg/mL (≈ 30.4 µM). To `O=S(=O)(NCCCN1CCOCC1)c1ccccc1` belongs 10 µg/mL (≈ 35.2 µM).

Take `CN(CC(O)CNCc1ccccc1)S(=O)(=O)c1cccc2cnccc12` (centres undefined): the MIC was 10 µg/mL (≈ 25.9 µM). For `Cc1ccc(S(=O)(=O)N2CCN(Cc3ccccc3)CC2)cc1` the value was 10 µg/mL (≈ 30.3 µM); for `O=S(=O)(c1ccccc1)N1CCN(CCO)CC1`, 10 µg/mL (≈ 37 µM). To `CN(CC(O)CNCCc1c[nH]c2ccccc12)S(=O)(=O)c1cccc2cnccc12` (centres undefined) belongs 10 µg/mL (≈ 22.8 µM). With `CN(CC(O)CNCc1ccco1)S(=O)(=O)c1cccc2cnccc12` (centres undefined), the MIC came out at 10 µg/mL (≈ 26.6 µM). For `CN(CC(O)CNCc1ccc(Cl)cc1Cl)S(=O)(=O)c1cccc2cnccc12` (centres undefined) the value was 2 µg/mL (≈ 4.4 µM); for `O=S(=O)(c1cccc2cnccc12)N1CCN(CCO)CC1`, 50 µg/mL (≈ 156 µM); for `CN1CCN(S(=O)(=O)c2ccc([N+](=O)[O-])cc2)CC1`, 10 µg/mL (≈ 35 µM). To `Cc1ccc(S(=O)(=O)N2CCN(c3ccc(Cl)cc3)CC2)cc1` belongs 10 µg/mL (≈ 28.5 µM); to `COc1ccc(CCNS(=O)(=O)c2ccccc2)cc1OC`, 10 µg/mL (≈ 31.1 µM).

In turn, `Cc1ccc(S(=O)(=O)NCCCn2ccnc2)cc1` had an MIC of 10 µg/mL (≈ 35.8 µM).

`O=[N+]([O-])c1ccc(S(=O)(=O)N2CCN(CCO)CC2)cc1` returned an MIC of 10 µg/mL (≈ 31.7 µM). To `COc1ccc(CCNCC(O)CN(C)S(=O)(=O)c2cccc3cnccc23)cc1OC` (centres undefined) belongs 10 µg/mL (≈ 21.8 µM); to `NCCN1CCN(S(=O)(=O)c2cccc3cnccc23)CC1`, 10 µg/mL (≈ 31.2 µM). To `CN(CC(O)CNCc1ccccc1Cl)S(=O)(=O)c1cccc2cnccc12` (centres undefined) belongs 10 µg/mL (≈ 23.8 µM). `CN(CC(O)CNCCCn1ccnc1)S(=O)(=O)c1cccc2cnccc12` (centres undefined) had an MIC of 50 µg/mL (≈ 124 µM). To `CN(CC(O)CNCc1ccc(Cl)cc1)S(=O)(=O)c1cccc2cnccc12` (centres undefined) belongs 10 µg/mL (≈ 23.8 µM). To `O=S(=O)(c1ccccc1)N1CCN(c2ccc(Cl)cc2)CC1` belongs 10 µg/mL (≈ 29.7 µM); to `O=[N+]([O-])c1ccc(S(=O)(=O)N2CCN(c3cccc(Cl)c3)CC2)cc1`, 10 µg/mL (≈ 26.2 µM).

`CN1CCN(S(=O)(=O)c2ccccc2)CC1` yielded an MIC of 10 µg/mL (≈ 41.6 µM).

Compound `Cc1ccc(S(=O)(=O)NCCCN2CCOCC2)cc1` had an MIC of 10 µg/mL (≈ 33.5 µM). To `CN(CC(O)CNCCc1ccc(O)cc1)S(=O)(=O)c1cccc2cnccc12` (centres undefined) belongs 50 µg/mL (≈ 120 µM). `Cc1ccc(S(=O)(=O)N2CCN(C)CC2)cc1` came in with an MIC of 10 µg/mL (≈ 39.3 µM).

Consider `CN(CC(O)CNCc1ccc(Cl)c(Cl)c1)S(=O)(=O)c1cccc2cnccc12` (centres undefined), for which the MIC came to 2 µg/mL (≈ 4.4 µM). To `COc1ccc(CCNS(=O)(=O)c2ccc([N+](=O)[O-])cc2)cc1OC` belongs 10 µg/mL (≈ 27.3 µM); to `COc1ccc(CCNCC(O)CN(C)S(=O)(=O)c2cccc3cnccc23)cc1` (centres undefined), 10 µg/mL (≈ 23.3 µM); to `CCc1nc(N)nc(N)c1-c1ccc(Cl)cc1` [PYRIMETHAMINE], 10 µg/mL (≈ 40.2 µM).
